Only a selection was taken, and hits are over-represented in it overall.
CHOP UPR activ = activators of apoptotic arm of unfolded protein response (CHOP); activation, % at 10 µM; CHO-CHOP luciferase reporter, UPR activation, luminescence; percent of tunicamycin response over DMSO baseline; actives 0.34% (n = 330,000);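 active = at 10 µM dose, activation of 40% or more, normalized to positive control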;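 note: 100% = tunicamycin at 10 µg/mL and 0% = DMSO alone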
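Material: CHO-CHOP cells, stable luciferase reporter of PERK-eIF2a-CHOP signalling; quantity: 500 reporter cells seeded per well; buffer or medium: F12 medium containing 10% fetal bovine serum; compound: one dose, 10 µM in 0.5% DMSO; incubation: 6 h compound treatment, 37 °C; measured by: Steady-Glo luciferase luminescence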
UPR XBP1 act = activators of adaptive arm of unfolded protein response (XBP1). CHO-XBP1 luciferase reporter, IRE1-XBP1 UPR activation, luminescence; percent of tunicamycin response, DMSO as zero. activation, % at 20 µM. actives 0.33% (n = 330,000);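 active = versus positive control, 20 µM dose yields 30% or more activation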;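 note: 100% = tunicamycin at 10 µg/mL and 0% = DMSO only wells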
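assay system = CHO-XBP1 luciferase reporter cells | amount = 1000 cells/well | buffer or medium = F12 plus 10% FBS | compound dosing = single point, 20 µM final compound, 1% DMSO | incubation = 16-18 h cell attachment at 37 °C, then 6 h compound exposure | detection = Steady-Glo luminescence read | controls = tunicamycin 10 µg/mL and vehicle-only wells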
697 NFkB inh = lowers PMA/ionomycin-induced NF-kB signal in 697 B cells; inhibition, % at 4 µM; actives 0.33% (n = 330,000); 697 B-cell NF-kB luciferase reporter, 16 h; in the data active = inhibition above about 35%
CHOP inhibitor = inhibitors of CHOP induction in ER stress response; CHO-K1 CHOP-promoter luciferase, tunicamycin-induced, 15-18 h; inhibition, % at 10 µM; actives 3.8% (n = 220,000);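 active = compounds that reduced the stress-induced luciferase reporter signal by more than about 70% of percent inhibition, limit read from the data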;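 note: 0% = tunicamycin plus vehicle and 100% = wells without tunicamycin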
Jurkat NFkB inh = inhibitors of the PMA/ionomycin-induced NF-kB reporter in Jurkat cells; PMA/ionomycin-induced NF-kB luciferase reporter, luminescence; inhibition, % at 4 µM; actives 0.53% (n = 330,000); AID 435003; in the data active = inhibition above about 50%
CHOP inh conf = confirmation of CHOP induction inhibitors | actives 45% (n = 2,100) | shares compounds with CHOP inhibitor | AID 504437 | CHO-CHOP promoter luciferase reporter, tunicamycin-induced, luminescence | inhibition, % at 10 µM;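 active = mean of three repeat readings of reporter signal inhibition above a set limit, cut at about 70% in these data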;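 note: 0% = tunicamycin plus vehicle and 100% = wells lacking tunicamycin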
Numbers without * were called inactive; . = no result shown.

SMILES | CHOP UPR activ | UPR XBP1 act | 697 NFkB inh | CHOP inhibitor | Jurkat NFkB inh | CHOP inh conf
O=S(=O)(/C(=C/c1ccc(C(F)(F)F)cc1)c1nc2ccccc2[nH]1)c1ccccc1 | . | . | . | 109.1* | . | 133.6*
CC1(C)c2ssc(=S)c2-c2ccccc2N1C(=O)c1ccco1 | -0.8 | 1.3 | -17.1 | 98.5* | 7.8 | 12.0
O=C1c2ccccc2C(=O)C12OC2c1ccc(Cl)cc1 (configuration not stated) | 103.1* | -4.5 | -5.9 | 109.0* | 12.1 | -21.2
Cc1ccc(NC(=O)Nc2cc(Cl)ccc2C2COC(=O)C2=N)cc1 (configuration not stated) | 1.9 | -1.0 | 20.2 | 101.0* | 10.1 | 61.7
CCOc1ccc(C(C)=O)cc1CN1C(=O)c2ccccc2S1(=O)=O | 0.9 | -3.1 | -13.3 | . | 1.3 | .
Cc1ccc(S(=O)(=O)C2CS(=O)(=O)CC2O)cc1 (configuration not stated) | -0.1 | -1.2 | 11.1 | -25.7 | 9.5 | .
Cc1nnc(SC(C)C(=O)Nc2ccc(S(=O)(=O)N3CCCCC3)cc2)s1 (configuration not stated) | 1.0 | -2.9 | -10.1 | 100.1* | -5.0 | 12.4
CN(C(=O)CCl)C1CCCc2ccccc21 (configuration not stated) | . | . | . | 105.9* | . | 80.2*
Cn1c(=O)n(Cc2ccc(F)cc2)c(=O)c2c1nc1n2CCCN1C1CCCCC1 | -3.4 | -0.1 | 3.5 | 103.0* | -4.7 | 25.7
O=C(N1CCC(n2nc(-c3ccccc3)oc2=O)CC1)C1(c2ccccc2)CC1 | 1.3 | 0.2 | -16.4 | . | 10.5 | .
CCOC(=O)c1[nH]c2ccc(Cl)cc2c1-c1ccccc1 | 8.0 | 1.9 | -4.5 | 96.7* | 4.3 | 119.6*
CCNc1nc(Oc2c(Cl)cccc2Cl)cc(C(F)(F)F)n1 | -0.5 | -0.8 | -24.8 | 97.5* | 2.3 | 101.5*
O=C(Nc1ccc2c(c1)CCCN2C(=O)c1ccccc1)c1ccccc1 | 4.9 | -1.1 | -34.8 | . | -23.5 | .
O=C(CSc1nc2ccc(Cl)cc2[nH]1)c1c[nH]c2ccccc12 | 0.9 | -0.9 | 8.4 | 101.1* | -9.3 | 26.0
CC(C)(C)c1cc(-c2csc(Nc3ccccc3)[n+]2Cc2ccc(C(=O)O)cc2)cc(C(C)(C)C)c1O | 0.2 | 11.2 | 12.6 | 106.4* | -3.4 | 120.7*
Cc1ccc(C)c(NC(=S)NC(NC(=O)/C=C/c2ccccc2)C(Cl)(Cl)Cl)c1 (configuration not stated) | 24.1 | 13.5 | 8.1 | 106.5* | 1.8 | 91.7*
Cc1nc(SCc2nc3cc(Cl)c(F)cc3[nH]2)c2oc3ccccc3c2n1 | -0.5 | 7.4 | 7.6 | . | 3.4 | .
O=C(CSc1nnc(COc2ccc(Cl)cc2Cl)o1)Nc1ccccn1 | -4.9 | -3.3 | -3.2 | . | -0.7 | .
CC(NCc1ccc(OCc2ccc(Cl)cc2)cc1)C(O)c1ccccc1 (configuration not stated) | 6.0 | 26.8 | 0.1 | 104.9* | 13.8 | 18.3
Cc1ccc2c(c1)CCCN2C(=O)c1cc(C)on1 | -0.4 | -1.9 | -12.1 | . | 13.6 | .
CN(C)C(=O)c1ccc(NC(=O)COC(=O)C2(c3ccccc3)CCCC2)cc1 | 1.6 | -2.5 | -23.4 | . | -11.4 | .
Clc1ccc(NNc2ccnc3cc(Cl)ccc23)cc1 | 5.2 | -3.1 | 10.9 | 13.1 | -1.9 | .
COc1cc(OC)nc(-n2ncc(Br)c(Br)c2=O)n1 | . | . | . | 111.0* | . | 118.5*
FC(F)(F)c1cccc(Oc2nc(-c3ccccc3)nnc2C(F)(F)F)c1 | 4.5 | 0.5 | 5.4 | -24.5 | -2.4 | .
Oc1c(Cl)cc(Cl)cc1CNc1ccc(Br)cn1 | 2.0 | 1.5 | -38.3 | 104.4* | 7.4 | -2.3
SMILES | CHOP UPR activ | UPR XBP1 act | 697 NFkB inh | CHOP inhibitor | Jurkat NFkB inh | CHOP inh conf
COc1c(C(=O)NNC(=O)c2ccccc2)csc1Br | 4.5 | 1.7 | -38.1 | -26.6 | -34.6 | .
O=C(CNC(=O)c1ccc(Cl)cc1)N/N=C/C=C/c1ccccc1 | -0.5 | 1.1 | 2.0 | 99.0* | -15.5 | 20.1
CN(/N=C/c1ccncc1)c1cnn(-c2ccc(F)c(Cl)c2)c(=O)c1Cl | 2.2 | -2.1 | -14.5 | 100.2* | -5.2 | 3.3
CC(C)N1CCC(=NNc2ccc(S(=O)(=O)N3CCOCC3)cc2[N+](=O)[O-])CC1 | 1.7 | -3.4 | 14.0 | 2.8 | 11.5 | .
Cc1ccc(-c2cc3c(nn2)-c2ccccc2C3=O)cc1 | -9.0 | -6.0 | -29.0 | 100.6* | 32.6 | 107.8*
C=CCOC(=O)C1=C(C)NC(SCC(=O)Nc2ccccc2)=C(C#N)C1c1ccco1 (configuration not stated) | 5.6 | -0.8 | -7.0 | 103.8* | 2.3 | 115.9*
O=C1ON=C(c2ccccc2)/C1=C/c1ccco1 | 2.9 | 9.5 | 2.5 | 104.1* | 3.4 | -79.6
O=C(O)CC1SC(=O)N(CC(=O)c2ccccc2)C1=O (configuration not stated) | 0.6 | -0.9 | 2.9 | . | -0.7 | .
COc1ccccc1NC(=O)c1c([N+](=O)[O-])cnn1C | 1.7 | -5.6 | -38.2 | . | 3.3 | .
CCc1noc(C)c1C(=O)NCCc1ccccc1 | 2.7 | -1.7 | -34.0 | . | -33.4 | .
Cc1ccc(NC(=O)NC(=O)CN2C(=O)NC3(CCCCCCC3)C2=O)c(C)c1 | -1.0 | 3.1 | -3.0 | 105.0* | -13.0 | 90.9*
COc1cc(CNCc2ccccn2)ccc1OCc1ccc(Cl)c(Cl)c1 | 7.2 | 3.0 | -54.6 | 23.3 | -64.7 | .
CCCCCCn1c(SCCC)nc2c1c(=O)[nH]c(=O)n2C | 0.9 | 7.9 | -25.6 | 98.7* | 13.7 | 80.8*
Clc1ccc2c(N/N=C/c3ccc(Br)cc3)ccnc2c1 | . | . | . | 102.9* | . | 95.6*
Cc1ccc(NC(=O)Cc2ccc(Cl)cc2)cc1S(=O)(=O)N1CCCCCC1 | 4.0 | -1.0 | -1.6 | . | -1.2 | .
CCOc1cc(N2CCOCC2)c(OCC)cc1NC(=O)COC(=O)c1ccc(Cl)nc1 | 1.6 | -2.1 | 22.3 | . | -4.4 | .
O=C(CC(=O)c1c(F)cccc1Cl)c1ccccc1O | -0.4 | 8.3 | -47.1 | . | -28.1 | .
COc1ccc(-c2cc(-c3ccc(OC)c(OC)c3)n[nH]2)c(O)c1 | 2.3 | 6.7 | -58.6 | 12.2 | -105.0 | .
S=C(Nc1ccccc1)Nc1cc(Cl)ccc1Oc1ccccc1 | 0.4 | 0.6 | -23.4 | 101.8* | 2.8 | 29.0
CC(=O)c1ccc(S(=O)(=O)N(C)CCCC(=O)N2CCN(c3ncccn3)CC2)cc1 | -0.2 | 0.9 | 6.4 | . | 10.5 | .
COc1ccccc1NC(=O)c1c(N=Cc2ccccc2O)cnn1C | 0.2 | 15.6 | -12.2 | 100.7* | -0.6 | 14.0
